# Screening data from PubChem.
# A selection: hits, their analogues and other compounds. The true share with any hit is near 3.1%.
# INS-1E GSIS act – GLuc luminescence reporter in INS-1E cells, primary screen for activators of glucose-dependent secretion of insulin | INS-1E GLuc reporter insulin secretion, 2-3 h | activation, % at 16.6 µM | actives 0.61% (n = 370,000);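 active means lowest replicate activation of at least 40%, so every replicate reaches that level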
# F508del corr – CFTR F508del correction in bronchial cells; actives 0.36% (n = 350,000); activity (quench increase), % at 7.58 µM; AID 720511; CFBE cells, YFP halide quenching; stimulated with forskolin plus potentiator P3; % fluorescence drop versus neutral controls;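 active means mean added fluorescence quench of at least 8% versus neutral control, with both replicates also reaching 8%; inconclusive means only one of the mean or replicate conditions met; inactive means mean below 8% and not both replicates reaching 8%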;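 further: cells transiently co-express mutant CFTR-F508del with the halide-sensitive YFP; corrector assay measuring rescue of mutant channel to the surface after 24 h compound exposure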
# Ecoli rRNA inh – selective bacterial rRNA inhibition in E. coli | E. coli WT GFP vs humanized-ribosome RFP mutants, fluorescence, 24 h; active compounds read low; DMSO median 0, no signal -100 | actives 1.6% (n = 350,000) | AID 720706 | GFP signal change (wild-type ribosome), % (test concentration not listed);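 active means significant combined selectivity score with lowered wild-type GFP, culture density cut under 30%, mutant RFP and density less affected; inactive means any of these conditions unmet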
# miR122 inh – miR-122 inhibition in Huh7 cells | actives 0.3% (n = 340,000) | Huh7 miR-122 Renilla luciferase sensor, 48 h; neutral wells = 0, positive control = 100 | activation (reporter increase), % at 12.5 µM;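 active means mean replicate activation score at least 90 and every replicate individually at or above 90; inconclusive means only one of the two criteria met; inactive means neither criterion met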;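 further: higher luciferase means less miR-122 activity so hits act as miR-122 inhibitors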
# Cneo AK release – Cryptococcus neoformans lysis via adenylate kinase release; C. neoformans lysis, adenylate kinase release luminescence, 4 h; normalised: neutral wells 0, clomiphene wells 100; lysis activity, % at 15 µM; AID 651654; actives 0.2% (n = 360,000);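 active means mean lysis activity across replicates of at least 80%, whatever share of replicates individually reach that level; inactive means mean lysis activity below 80%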
#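 Test system: log-phase Cryptococcus neoformans yeast cells. Input: 5 × 10^6 yeast cells/mL. Medium: fresh YPD growth medium. Doses: single dose. Incubation: static 4 h at 37 °C with compound, 1 h detection. Measured by: luminescent adenylate kinase detection reagent. Read-out: signal increase indicating cell lysis. Benchmarks: Clomiphene.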
# Env fusion inh – HIV envelope-mediated fusion inhibition | actives 1.1% (n = 360,000) | HeLa-JRFL Env/CEM21 cell fusion, luciferase | inhibition, % at 12.3 µM;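 active means mean replicate inhibition score of at least 50 and every replicate individually at or above 50; inconclusive means only one of the two criteria met; inactive means mean below 50 and not all replicates reaching 50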
# Hits are given with their value; 0 = inactive; ? = inconclusive; - = not tested or not shown; [ ] = remark or other dose.
SMILES,INS-1E GSIS act,F508del corr,Ecoli rRNA inh,miR122 inh,Cneo AK release,Env fusion inh
Cn1nc(CC(=O)Nc2ccc3c(c2)CCC3)c2ccccc2c1=O,-,-,-,0,0,79
C[C@H](CO)N1C[C@H](C)[C@@H](CN(C)C(=O)NC2CCCCC2)Oc2cc(C#Cc3ccc(F)cc3)ccc2S1(=O)=O,0,8.5,0,0,0,0
CNC[C@@H]1Oc2ccc(NS(=O)(=O)c3cccs3)cc2C(=O)N([C@@H](C)CO)C[C@@H]1C,0,0,0,0,0,-
COc1ccc2nc(Nc3nc(CSc4nc5ccccc5[nH]4)cc(=O)[nH]3)nc(C)c2c1,0,-,0,0,0,86
CO[C@H]1CC[C@H]2CCN(C)C(=O)[C@H](C)[C@H](OC)CN(C)C(=O)c3cc(C#N)ccc3OC[C@@H]1O2,0,0,0,-,0,0
O=S(=O)(NCC(Nc1ccccc1)c1ccccc1)c1ccc(Cl)cc1 (centres undefined),0,-,-,0,0,98
CCC(=O)N1[C@H](CO)[C@H](c2ccccc2)[C@H]1CN(CC)C(=O)c1cccc(F)c1,0,0,0,0,96,-
COc1ccc(OCC(=O)N2CCC(Cc3ccccc3)CC2)cc1,0,0,0,0,0,0
Cc1ccc(S(=O)(=O)N[C@@H]2CC[C@@H](CCn3cc(C4CCCC4)nn3)O[C@@H]2CO)cc1,0,0,0,0,0,0
O=C(Nc1ccc(-c2ccccc2)cc1)[C@H]1[C@H](CO)[C@H]2Cn3c(cccc3=O)[C@@H]1N2Cc1cccnc1,0,0,0,0,0,-
Cc1ccc(-c2ccc3c(c2)O[C@H](CN(C)Cc2ccncc2)[C@@H](C)CN([C@@H](C)CO)S3(=O)=O)cc1,0,0,0,0,0,91[16.7 µM]
CCCC(=O)Nc1ccc2c(c1)C(=O)N(C)C[C@@H](OC)[C@@H](C)CN(Cc1nccs1)[C@@H](C)CO2,0,0,0,-,0,58[16.7 µM]
C[C@@H]1CN(C)C(=O)Cc2cc(NS(C)(=O)=O)ccc2O[C@@H]1CN(C)S(C)(=O)=O,0,-,0,-,-,-
O=C(O)c1ccc(-n2nnnc2SCc2ccccc2Br)cc1,48,0,0,0,0,0
Cc1ccc(CNc2cc(C(=O)O)ccc2Cl)s1,0,0,-32.9,0,0,0
COc1ccc([N+](=O)[O-])cc1/C=N/NC(=O)CNC(=O)C(c1ccccc1)c1ccccc1,0,-,-,0,0,-
Cc1cccc(N=NC(=S)NNc2cccc(C)c2)c1,0,0,-20,0,-,0
COC(=O)C1=C(C)N(Cc2ccc(F)cc2)C(=S)NC1c1cccc(F)c1 (centres undefined),0,0,0,-,-,0
Cc1ccc(NC(=O)COC(=O)c2cccnc2Cl)cc1S(=O)(=O)N1CCOCC1,0,0,-25.2,0,0,0
COc1cccc(-c2ccc(SCC(=O)NC3CCCCC3)nn2)c1,0,0,0,0,0,0
Cc1cc(Cl)ccc1OCC(=O)NCCOc1nc(N2CCOCC2)nc(N2CCOCC2)n1,-,-,-,0,0,94
C[C@@H]1CN(C)C(=O)c2cc(N)ccc2O[C@H]1CN(C)C(=O)OC(C)(C)C,-,-,0,-,-,-
O=C(NC(=S)Nc1ccccc1N1CCOCC1)c1ccccc1F,0,0,-34,0,0,-
O=C(CNC(=O)c1ccco1)N/N=C/c1c[nH]c2ccccc12,0,0,0,0,0,0
Cc1cccc(-n2c(SCC(=O)NCc3ccc4c(c3)OCO4)nc3ccccc3c2=O)c1,0,-,0,-,-,0
SMILES,INS-1E GSIS act,F508del corr,Ecoli rRNA inh,miR122 inh,Cneo AK release,Env fusion inh
S=C(NCCCN1CCOCC1)N1CCN(c2nc(-c3ccccc3)cs2)CC1,0,0,-22,0,0,0
COc1ccc2c3c(n(C)c2c1)[C@H](CO)N(C(=O)c1cnccn1)CC31CCN(C(=O)c2cnccn2)CC1,0,0,0,-,-,0
C[C@@H]1CN([C@@H](C)CO)C(=O)c2c(c3ccccc3n2C)-c2ccccc2CO[C@H]1CN(C)Cc1ccccc1C(F)(F)F,0,0,0,-,-,-
Cc1ccc2c(c1)C(c1ccc(F)cc1)N(C(=O)c1ccccc1Br)CC(=O)N2 (centres undefined),0,0,-26,0,0,0
C[C@@H]1CCCCO[C@@H](CN(C)CC2CC2)[C@H](C)CN([C@@H](C)CO)C(=O)c2cc(NC(=O)CCC(F)(F)F)ccc2O1,0,0,0,0,0,0
CO[C@H](CN(C)Cc1ccc2c(c1)OCO2)[C@@H](C)CN(C(=O)c1ccccc1)[C@@H](C)CO,0,0,0,-,104,-
Cc1cc(C)cc(C(=O)NCC(=O)OCc2cc([N+](=O)[O-])cc3c2OCOC3)c1,0,13,0,0,0,0
OCCCn1c(-c2ccccc2)csc1=Nc1ccccc1,0,0,0,0,0,0
Cc1nn(C)cc1-c1n[nH]c(=S)n1-c1ccc(Cl)cc1,0,0,0,0,0,0
COc1ccc(CNC(=O)/C=C/[C@H]2O[C@@H](n3cnc4c(NC(=O)c5ccccc5)ncnc43)[C@H](O)[C@@H]2O)cc1,0,0,0,0,0,0
C[C@H](CO)N1C[C@H](C)[C@H](CN(C)Cc2ccc(Cl)c(Cl)c2)OCCCC[C@H](C)Oc2ccc(NS(C)(=O)=O)cc2C1=O,0,0,0,-,-,-
Cc1ccc(/C=C2\SC(=S)N(CCCC(=O)Nc3ccccc3C(=O)O)C2=O)cc1,0,0,0,0,0,67.9
COc1ccc(NC(=O)c2cc(-c3ccccc3Cl)on2)cc1OC,0,0,0,0,0,0
CN1CCC/C1=C1/C(=O)N(c2ccccc2)N=C1NC(=O)Nc1cccc(Cl)c1,0,0,-31,-,-,0
C=CCn1c(C)cc(C2=NNC(=NC(C)(C)C)SC2)c1C,0,-,0,-,-,0
CC(=O)N1[C@@H]2c3ccc(-c4ccccc4)c(=O)n3C[C@H]1[C@H](CO)[C@H]2C(=O)N1CCCCC1,0,0,0,0,0,-
C[C@H](CO)N1C[C@H](C)[C@H](CN(C)C(=O)Nc2ccc(C(F)(F)F)cc2)Oc2c(NS(=O)(=O)c3ccc(F)cc3)cccc2C1=O,0,0,0,0,0,57[16.7 µM]
Nc1nonc1C(=O)NCCNCc1c(OCc2ccccc2F)ccc2ccccc12,0,-,-,-,0,103
NC(=O)C1Cc2ccccc2CN1C(=O)c1cc(C2CC2)nn1-c1ccccc1 (centres undefined),0,0,-21,-,0,-
O=C(C[C@@H]1CC[C@@H]2[C@H](COC[C@H](O)CN2Cc2cc(F)cc(F)c2)O1)NC1CCCC1,0,0,0,0,0,0
O=C(NCCCN1CCc2ccccc2C1)Nc1ccc(Cl)cc1,-,-,-,0,0,78.7
Cc1cccc(/C=N\Nc2cn[nH]c(=O)c2Cl)c1,0,-,0,0,0,73
